The values below come from ChEMBL document CHEMBL2029266, “Discovery and evaluation of selective N-type calcium channel blockers: 6-unsubstituted-1,4-dihydropyridine-5-carboxylic acid derivatives” (Bioorg Med Chem Lett, 2012).

Data set [1] concerns the target Voltage-dependent N-type calcium channel subunit alpha-1B (Homo sapiens, UniProt Q00975). The data set is described as follows: Inhibition of N-type voltage-dependent calcium channel CaV2.2 in human IMR32 cells assessed as inhibition of KCl-induced increase in intracellular calcium concentration preincubated for 4 to 5 mins before KCl challenge. The class given is cell-based, IMR-32. A digest of the protocol:
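IMR-32 cells on poly-L-lysine/collagen dishes, differentiated with 1 mM dibutyl-cAMP and 2.5 µM bromodeoxyuridine for 10–14 days. Loaded with 2.5 µM fura-2/AM, 37 °C, 30 min. HEPES recording medium with 1 µM nifedipine throughout. Calcium rise evoked by 60 mM KCl for 6 s, repeated every 5 min. Compound at 0.1, 1 or 10 µM; IC50 from ≥2 independent experiments.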

Data set [2] addresses L-type voltage-dependent calcium channel (Rattus norvegicus, UniProt P22002+P27732+Q02485). The data set is described as follows: (§1) Inhibition of L-type voltage-dependent calcium channel in Sprague-Dawley rat aorta at 10 uM by Magnus method. The format is tissue-based. The settings on record: Sprague-Dawley, isolated rat aorta. A digest of the protocol:
(§2)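 Rat aortic ring in organ bath, Tyrode's solution pH 7.4, 37 °C, 95% O2/5% CO2. Equilibrated 1 h at 2 g resting tension. Then exposed to high-K+ Tyrode (50 mM KCl replacing NaCl) and to normal Tyrode, 45 min each. Activity reported as inhibition or IC50.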

In data set [3] the test system is Rattus norvegicus. The data set is described as follows: Analgesic activity in Sprague-Dawley rat assessed as inhibition of formalin-induced pain at 100 mg/kg, po. The format is functional. A digest of the protocol:
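Formalin injected into the rat footpad; phase II pain responses scored after oral dosing. Read-out is % inhibition relative to the control group, n = 3 animals at this dose.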

For data set [4], the target named is T1, Voltage-gated L-type calcium channel (Rattus norvegicus, UniProt P22002+Q02485+P27732). The data set is described as §1. The class given is tissue-based. The settings on record: 10 µM. A digest of the protocol: as §2
In data set [5] the target is T1, Voltage-gated L-type calcium channel. The experiment in a line: Inhibition of L-type voltage-dependent calcium channel in Sprague-Dawley rat aorta by Magnus method. The class given is tissue-based. Put shortly: as §2
In data set [6] the test system is Rattus norvegicus. The experiment in a line: Analgesic activity in Sprague-Dawley rat assessed as inhibition of formalin-induced pain at 3 mg/kg, po. The class given is functional. Put shortly:
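Rats received formalin by footpad injection, and phase II pain responses were scored. Compound given orally. Inhibition is expressed as % versus the control group, n = 5.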

Molecules are shown by their SMILES.

Chain of Voltage-dependent N-type calcium channel subunit alpha-1B (Q00975 whole entry): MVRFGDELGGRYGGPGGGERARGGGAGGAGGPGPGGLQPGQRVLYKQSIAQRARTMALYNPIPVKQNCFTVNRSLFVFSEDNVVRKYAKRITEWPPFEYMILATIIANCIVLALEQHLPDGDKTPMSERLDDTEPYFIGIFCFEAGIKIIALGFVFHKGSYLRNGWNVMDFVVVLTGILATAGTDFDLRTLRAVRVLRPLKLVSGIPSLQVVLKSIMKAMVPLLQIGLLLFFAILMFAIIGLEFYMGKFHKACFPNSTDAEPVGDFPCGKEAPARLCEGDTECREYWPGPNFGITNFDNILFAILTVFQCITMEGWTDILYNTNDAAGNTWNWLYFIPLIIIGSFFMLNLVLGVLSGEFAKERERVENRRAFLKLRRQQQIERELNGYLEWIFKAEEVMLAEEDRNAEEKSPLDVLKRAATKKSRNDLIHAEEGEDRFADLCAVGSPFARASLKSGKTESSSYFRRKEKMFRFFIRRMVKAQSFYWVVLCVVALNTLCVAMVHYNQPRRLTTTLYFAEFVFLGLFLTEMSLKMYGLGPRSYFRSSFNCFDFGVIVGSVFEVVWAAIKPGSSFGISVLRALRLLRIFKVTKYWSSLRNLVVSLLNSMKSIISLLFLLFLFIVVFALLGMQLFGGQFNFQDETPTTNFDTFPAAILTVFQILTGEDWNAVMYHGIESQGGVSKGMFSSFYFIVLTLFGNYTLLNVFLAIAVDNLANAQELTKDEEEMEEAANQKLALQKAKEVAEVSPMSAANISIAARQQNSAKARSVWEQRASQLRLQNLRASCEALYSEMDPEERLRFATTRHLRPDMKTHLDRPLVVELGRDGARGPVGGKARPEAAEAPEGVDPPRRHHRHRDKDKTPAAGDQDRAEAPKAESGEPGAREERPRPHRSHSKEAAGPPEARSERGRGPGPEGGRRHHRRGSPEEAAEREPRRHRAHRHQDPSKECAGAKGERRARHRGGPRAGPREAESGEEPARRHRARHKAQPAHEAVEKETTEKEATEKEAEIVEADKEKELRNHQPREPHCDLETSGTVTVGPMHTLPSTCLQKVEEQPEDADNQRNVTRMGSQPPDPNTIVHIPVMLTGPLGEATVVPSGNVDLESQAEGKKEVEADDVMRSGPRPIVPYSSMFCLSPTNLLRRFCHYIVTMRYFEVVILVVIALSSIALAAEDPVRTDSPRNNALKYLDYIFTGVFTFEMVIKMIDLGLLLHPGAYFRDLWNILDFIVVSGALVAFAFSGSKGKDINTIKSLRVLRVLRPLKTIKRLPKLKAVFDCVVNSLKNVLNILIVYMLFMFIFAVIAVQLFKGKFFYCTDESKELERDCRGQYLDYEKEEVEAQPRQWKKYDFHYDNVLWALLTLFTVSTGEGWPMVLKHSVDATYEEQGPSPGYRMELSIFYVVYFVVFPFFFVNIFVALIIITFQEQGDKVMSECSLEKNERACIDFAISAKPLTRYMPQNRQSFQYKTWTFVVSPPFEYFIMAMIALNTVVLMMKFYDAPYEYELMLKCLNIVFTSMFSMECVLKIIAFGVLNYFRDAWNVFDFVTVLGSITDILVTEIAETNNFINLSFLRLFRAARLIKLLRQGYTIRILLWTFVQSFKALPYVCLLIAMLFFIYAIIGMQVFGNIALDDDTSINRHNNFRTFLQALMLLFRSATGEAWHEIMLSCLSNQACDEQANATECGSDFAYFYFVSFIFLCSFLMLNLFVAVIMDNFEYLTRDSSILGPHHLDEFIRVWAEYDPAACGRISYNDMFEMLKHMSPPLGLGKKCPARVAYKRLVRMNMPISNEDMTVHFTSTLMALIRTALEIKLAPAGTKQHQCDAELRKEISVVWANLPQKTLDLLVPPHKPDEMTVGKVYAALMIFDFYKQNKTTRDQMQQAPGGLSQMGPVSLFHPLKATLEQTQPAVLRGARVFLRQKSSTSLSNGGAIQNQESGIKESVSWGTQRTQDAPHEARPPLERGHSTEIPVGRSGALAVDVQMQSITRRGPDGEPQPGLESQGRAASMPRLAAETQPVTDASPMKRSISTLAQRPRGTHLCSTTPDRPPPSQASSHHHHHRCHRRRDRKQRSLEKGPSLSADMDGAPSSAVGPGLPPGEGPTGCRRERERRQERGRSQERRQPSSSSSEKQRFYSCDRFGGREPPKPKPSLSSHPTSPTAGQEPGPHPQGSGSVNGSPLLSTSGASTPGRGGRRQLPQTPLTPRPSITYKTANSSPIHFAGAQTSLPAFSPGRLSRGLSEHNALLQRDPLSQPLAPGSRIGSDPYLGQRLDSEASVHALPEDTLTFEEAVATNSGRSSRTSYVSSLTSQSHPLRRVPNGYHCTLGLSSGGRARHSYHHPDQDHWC

With `O=C(O)C1=CNC=C(C(=O)OC/C=C/c2ccccc2)C1c1ccc(Cl)cc1` (centres undefined), the half-inhibitory concentration (IC50) in data set [1] came to 1200 nM. Further, the inhibition at 10 µM in data set [2] was 16%.

As to `COc1ccc(C2C(C(=O)O)=CNC=C2C(=O)OC/C=C/c2ccccc2)cc1Cl` (centres undefined), the 50% inhibitory concentration (IC50) in data set [1] worked out at 1300 nM. In addition, in data set [2], the inhibition at 10 µM turned out to be 15%.

In the case of `COC(OC)C1=C(C(=O)OC/C=C/c2ccccc2)C(c2cccc(C(F)(F)F)c2)C(C(=O)O)=CN1` (centres undefined), the 50% inhibitory concentration (IC50) in data set [1] came to 1100 nM. Besides, the inhibition at 10 µM in data set [2] stood at 17%.

For `NCC1(CC(=O)O)CCCCC1` [GABAPENTIN], the inhibition in vivo at 100 mg/kg in the data set with Rattus norvegicus [3] was 33%.

Turning to `COC(OC)C1=C(C(=O)OC/C=C/c2ccccc2)C(c2cc(Cl)cc(Cl)c2)C(C(=O)O)=CN1` (centres undefined), the half-inhibitory concentration (IC50) in data set [1] turned out to be 1000 nM. Also, in data set [2], the inhibition at 10 µM amounted to 4%.

Regarding `O=C(O)C1=CNC=C(C(=O)OC/C=C/c2ccccc2)C1c1ccc(Cl)c(Cl)c1` (centres undefined), the IC50 in data set [1] amounted to 750 nM. For the same molecule, the inhibition at 10 µM in data set [2] was 41%.

Take `COC(OC)C1=C(C(=O)OC/C=C/c2ccccc2)C(c2ccc(Cl)cc2)C(C(=O)O)=CN1` (centres undefined): the half-inhibitory concentration (IC50) in data set [1] was 1100 nM. For the same molecule, the inhibition at 10 µM in data set [2] was 7.9%.

On to `COc1ccc(C2C(C(=O)O)=CNC(C(OC)OC)=C2C(=O)OC/C=C/c2ccccc2)cc1Cl` (centres undefined), for which the IC50 in data set [1] is 1500 nM. In data set [2], the inhibition at 10 µM came to 26%.

`COc1c(Cl)cc(C2C(C(=O)O)=CNC=C2C(=O)OC/C=C/c2ccccc2)cc1Cl` (stereo in doubt; (-)-3f): the concentration for half-maximal inhibition (IC50) in data set [1] was determined as 840 nM. For the same molecule, the “inhibition (INH)” value in data set [4] came out at 28%.

Turning to `COc1c(Cl)cc(C2C(C(=O)O)=CNC=C2C(=O)OC/C=C/c2ccccc2)cc1Cl` (single isomer, unassigned; (+)), the half-maximal inhibitory concentration (IC50) in data set [1] came to 720 nM; in data set [5], 44000 nM. The “inhibition (INH)” value in data set [4] is on record as 6.5%. Also, in the data set on Rattus norvegicus [6], the inhibition in vivo at 3 mg/kg amounted to 35%.

Regarding `COC(OC)C1=C(C(=O)OC/C=C/c2ccccc2)C(c2ccc(Cl)c(Cl)c2)C(C(=O)O)=CN1` (centres undefined), in data set [1], the half-maximal inhibitory concentration (IC50) came out at 520 nM. Moreover, the inhibition at 10 µM in data set [2] was determined as 31%.

As for `COc1c(Cl)cc(C2C(C(=O)O)=CNC(C(OC)OC)=C2C(=O)OC/C=C/c2ccccc2)cc1Cl` (centres undefined), in data set [1], the IC50 stood at 1200 nM. In addition, the inhibition at 10 µM in data set [2] was determined as 20%.

For the molecule `O=C(O)C1=CNC=C(C(=O)OC/C=C/c2ccccc2)C1c1cccc(C(F)(F)F)c1` (centres undefined), the IC50 in data set [1] came out at 1200 nM. The inhibition at 10 µM in data set [2] was determined as 40%.

As to `COC(OC)C1=C(C(=O)OC/C=C/c2ccccc2)C(c2cccc(Cl)c2)C(C(=O)O)=C(C)N1` (centres undefined), in data set [1], the IC50 was 3000 nM.

`COc1c(Cl)cc(C2C(C(=O)O)=CNC=C2C(=O)OC/C=C/c2ccccc2)cc1Cl` (stereo in doubt; 3f): the IC50 in data set [1] worked out at 580 nM. For the same molecule, the “inhibition (INH)” value in data set [4] came to 19%.

Consider `O=C(O)C1=CNC=C(C(=O)OC/C=C/c2ccccc2)C1c1cccc(Cl)c1` (centres undefined), for which the values for the half-inhibitory concentration (IC50) in data set [1] and in data set [5] were 1600 nM and 9100 nM, respectively.

As for `COC(OC)C1=C(C(=O)OC/C=C/c2ccccc2)C(c2cccc(Cl)c2)C(C(=O)O)=CN1` (centres undefined), the IC50 in data set [1] came out at 1100 nM. Also, the inhibition at 10 µM in data set [2] amounted to 44%.
